Experimental data: ChEMBL document CHEMBL3400013, “Synthesis and biological activity evaluation of hydrazone derivatives based on a Tröger's base skeleton” (Bioorg Med Chem, 2015)
Active and inactive are the calls of the source. The rule behind the calls is not given here.

Tests used:
K562 [1] = experiment: Cytostatic activity against human K562 cells after 72 hrs by MTT assay; type: functional, cell-based; conditions: K562, 72 h
Outline: (§1)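 Cells were seeded at 25,000–30,000 per well and pre-incubated for 24 h at 37°C in 5% CO2. Four-fold compound dilutions were added in duplicate and incubated for 72 h. MTT was added for 1–4 h, and formazan was dissolved in 10% aq SDS (pH 5.5) overnight at 37°C. OD was read at 540 nm. IC50 came from dose-response curves, mean ± SD of eight independent experiments.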

A549 [2] = experiment: Cytostatic activity against human A549 cells after 72 hrs by MTT assay; type: functional, cell-based; conditions: A549, 72 h; outline: as §1
Pseudomonas aeruginosa [3] = experiment: Antimicrobial activity against Pseudomonas aeruginosa CCM 395 up to 200 uM after 24 to 48 hrs by broth microdilution method; type: functional, organism-based
HCT-116 [4] = experiment: Selectivity index, ratio of IC50 for human MRC5 cells to IC50 for human p53-/- HCT116 cells; type: functional
[5] = Cytostatic activity against human K562-TAX cells after 72 hrs by MTT assay; type: functional, cell-based; outline: as §1
Staphylococcus aureus [6] = experiment: Antimicrobial activity against Staphylococcus aureus CCM 3953 up to 200 uM after 24 to 48 hrs by broth microdilution method; type: functional, organism-based
BJ [7] = experiment: Selectivity index, ratio of IC50 for human BJ cells to IC50 for human K562-TAX cells; type: functional
[8] = Metal chelating activity of the compound assessed as formation of Ni2+ complex by UV-vis spectrometry; type: physicochemical
Pseudomonas aeruginosa [9] = experiment: Antimicrobial activity against multidrug-resistant Pseudomonas aeruginosa A/16575 up to 200 uM after 24 to 48 hrs by broth microdilution method; type: functional, organism-based
CCRF-CEM = experiment: Cytostatic activity against human CCRF-CEM cells after 72 hrs by MTT assay; type: functional, cell-based; outline: as §1
HCT-116 [10] = experiment: Selectivity index, ratio of IC50 for human MRC5 cells to IC50 for human HCT116 cells; type: functional
Nucleic Acid [11] = experiment: Binding affinity to DNA (unknown origin) assessed as DNA intercalation by UV-visible spectrophotometry in presence of Cu2+; type: nucleic-acid assay
BJ [12] = experiment: Selectivity index, ratio of IC50 for human BJ cells to IC50 for human HCT116 cells; type: functional
[13] = Metal chelating activity of the compound assessed as formation of Co2+ complex by UV-vis spectrometry; type: physicochemical
Escherichia coli [14] = experiment: Antimicrobial activity against multidrug-resistant Escherichia coli C/16702 up to 200 uM after 24 to 48 hrs by broth microdilution method; type: functional, organism-based
Candida albicans = experiment: Antifungal activity against Candida albicans up to 200 uM after 24 to 48 hrs by broth microdilution method; type: functional, organism-based
Candida parapsilosis = experiment: Antifungal activity against Candida parapsilosis up to 200 uM after 24 to 48 hrs by broth microdilution method; type: functional, organism-based
K562 [15] = experiment: Selectivity index, ratio of IC50 for human MRC5 cells to IC50 for human K562 cells; type: functional
[16] = Metal chelating activity of the compound assessed as formation of Mg2+ complex by UV-vis spectrometry; type: physicochemical
Nucleic Acid [17] = experiment: Binding affinity to DNA (unknown origin) assessed as DNA intercalation by UV-visible spectrophotometry in presence of Ni2+; type: nucleic-acid assay
BJ [18] = experiment: Selectivity index, ratio of IC50 for human BJ cells to IC50 for human CEM-DNR cells; type: functional
BJ [19] = experiment: Selectivity index, ratio of IC50 for human BJ cells to IC50 for human K562 cells; type: functional
[20] = Metal chelating activity of the compound assessed as formation of Cr3+ complex by UV-vis spectrometry; type: physicochemical
[21] = Cytostatic activity against human HCT116 cells after 72 hrs by MTT assay; type: functional, cell-based; conditions: HCT-116, 72 h; outline: as §1
Nucleic Acid [22] = experiment: Binding affinity to DNA (unknown origin) assessed as DNA intercalation by UV-visible spectrophotometry in presence of Co2+; type: nucleic-acid assay
Nucleic Acid [23] = experiment: Binding affinity to DNA (unknown origin) assessed as DNA intercalation by UV-visible spectrophotometry in presence of Zn2+; type: nucleic-acid assay
BJ [24] = experiment: Selectivity index, ratio of IC50 for human BJ cells to IC50 for human p53-/- HCT116 cells; type: functional
[25] = Cytostatic activity against human CEM-DNR cells after 72 hrs by MTT assay; type: functional, cell-based; outline: as §1
Candida tropicalis = experiment: Antifungal activity against Candida tropicalis up to 200 uM after 24 to 48 hrs by broth microdilution method; type: functional, organism-based
[26] = Metal chelating activity of the compound assessed as formation of Fe2+ complex by UV-vis spectrometry; type: physicochemical
Escherichia coli [27] = experiment: Antimicrobial activity against Escherichia coli CCM 3954 up to 200 uM after 24 to 48 hrs by broth microdilution method; type: functional, organism-based
A549 [28] = experiment: Selectivity index, ratio of IC50 for human BJ cells to IC50 for human A549 cells; type: functional
[29] = Metal chelating activity of the compound assessed as formation of Ca2+ complex by UV-vis spectrometry; type: physicochemical
BJ [30] = experiment: Selectivity index, ratio of IC50 for human BJ cells to IC50 for human CCRF-CEM cells; type: functional; conditions: pooled result: one value given for 2 cell lines, strains, targets or settings
BJ [31] = experiment: Cytostatic activity against human BJ cells after 72 hrs by MTT assay; type: ADME, cell-based; outline: as §1
[32] = Metal chelating activity of the compound assessed as formation of Cu2+ complex by UV-vis spectrometry; type: physicochemical
Nucleic Acid [33] = experiment: Binding affinity to DNA (unknown origin) assessed as DNA intercalation by UV-visible spectrophotometry in presence of Fe3+; type: nucleic-acid assay
[34] = Metal chelating activity of the compound assessed as formation of Mn2+ complex by UV-vis spectrometry; type: physicochemical
[35] = Metal chelating activity of the compound assessed as formation of Fe3+ complex by UV-vis spectrometry; type: physicochemical
[36] = Cytostatic activity against human p53-/- HCT116 cells after 72 hrs by MTT assay; type: functional, cell-based; conditions: HCT-116, 72 h; outline: as §1
[37] = Metal chelating activity of the compound assessed as formation of Zn2+ complex by UV-vis spectrometry; type: physicochemical
Staphylococcus aureus [38] = experiment: Antimicrobial activity against methicillin-resistant Staphylococcus aureus MRSA 4591 up to 200 uM after 24 to 48 hrs by broth microdilution method; type: functional, organism-based
Nucleic Acid [39] = experiment: Binding affinity to DNA (unknown origin) assessed as DNA intercalation by UV-visible spectrophotometry; type: nucleic-acid assay
MRC5 [40] = experiment: Selectivity index, ratio of IC50 for human MRC5 cells to IC50 for human K562-TAX cells; type: functional
Enterococcus faecalis = experiment: Antimicrobial activity against Enterococcus faecalis CCM 4224 up to 200 uM after 24 to 48 hrs by broth microdilution method; type: functional, organism-based
[41] = tested on: Staphylococcus haemolyticus; experiment: Antimicrobial activity against methicillin-resistant Staphylococcus haemolyticus A1/16568 up to 200 uM after 24 to 48 hrs by broth microdilution method; type: functional, organism-based
CEM-DNR = experiment: Selectivity index, ratio of IC50 for human MRC5 cells to IC50 for human CEM-DNR cells; type: functional
A549 [42] = experiment: Selectivity index, ratio of IC50 for human MRC5 cells to IC50 for human A549 cells; type: functional
MRC5 [43] = experiment: Cytostatic activity against human MRC5 cells after 72 hrs by MTT assay; type: ADME, cell-based; conditions: MRC5, 72 h; outline: as §1
Pichia kudriavzevii = experiment: Antifungal activity against Candida crusei up to 200 uM after 24 to 48 hrs by broth microdilution method; type: functional, organism-based

For `O=C(N/N=C/c1cc([N+](=O)[O-])ccc1O)c1ccc2c3c(ccc2c1)N1Cc2c(ccc4cc(C(=O)N/N=C/c5cc([N+](=O)[O-])ccc5O)ccc24)N(C3)C1`, the IC50 (K562 [1]) was over 100 µM, the IC50 (A549 [2]) was over 100 µM and the Activity (Pseudomonas aeruginosa [3]) was “inactive”. The “Ratio IC50” value (HCT-116 [4]) was 0.9, the IC50 [5] was over 100 µM and the Activity (Staphylococcus aureus [6]) was “inactive”. The “Ratio IC50” value (BJ [7]) was 0.9, the Activity [8] was “Active” and the Activity (Pseudomonas aeruginosa [9]) was “inactive”. For the same molecule, the IC50 (CCRF-CEM) was over 100 µM, the “Ratio IC50” value (HCT-116 [10]) was 0.9 and the Activity (Nucleic Acid [11]) was “Active”. The “Ratio IC50” value (BJ [12]) was 0.9, the Activity [13] was “Active” and the Activity (Escherichia coli [14]) was “inactive”. For the same molecule, the Activity (Candida albicans) was “inactive”, the Activity (Candida parapsilosis) was “inactive” and the “Ratio IC50” value (K562 [15]) was 0.9. The Activity [16] was “Not Active”, the Activity (Nucleic Acid [17]) was “Active” and the “Ratio IC50” value (BJ [18]) was 0.9. The “Ratio IC50” value (BJ [19]) was 0.9, the Activity [20] was “Not Active” and the IC50 [21] was over 100 µM. The Activity (Nucleic Acid [22]) was “Active”, the Activity (Nucleic Acid [23]) was “Active” and the “Ratio IC50” value (BJ [24]) was 0.9. The IC50 [25] was over 100 µM, the Activity (Candida tropicalis) was “inactive” and the Activity [26] was “Not Active”. The Activity (Escherichia coli [27]) was “inactive”, the “Ratio IC50” value (A549 [28]) was 0.9 and the Activity [29] was “Not Active”. For the same molecule, the “Ratio IC50” value (BJ [30]) was 0.9, the IC50 (BJ [31]) was over 100 µM and the Activity [32] was “Active”. For the same molecule, the Activity (Nucleic Acid [33]) was “Active”, the Activity [34] was “Not Active” and the Activity [35] was “Active”. The IC50 [36] was over 100 µM, the Activity [37] was “Active” and the Activity (Staphylococcus aureus [38]) was “inactive”. The Activity (Nucleic Acid [39]) was “inactive”, the “Ratio IC50” value (MRC5 [40]) was 0.9 and the Activity (Enterococcus faecalis) was “inactive”. For the same molecule, the Activity [41] was “inactive”, the “Ratio IC50” value (CEM-DNR) was 0.9 and the “Ratio IC50” value (A549 [42]) was 0.9. For the same molecule, the IC50 (MRC5 [43]) was 88.8 µM and the Activity (Pichia kudriavzevii) was “inactive”.
